Values after ≈ are worked out from the molar mass of the structure shown.
Assays:
Format in all cases: functional
[1] = test system: Pseudomonas aeruginosa; assay: Antimicrobial activity against Pseudomonas aeruginosa PAO1 after 16 to 20 hrs by broth microdilution method
In short: (§1)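 CLSI broth microdilution: 2-fold serial antibiotic dilutions in Mueller-Hinton broth, inoculated with about 10^4 cells per 100 μl from starter cultures grown to OD600 0.5. MIC is the lowest concentration preventing growth after 16-20 h at 37°C. Triplicate.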

[2] = test system: Pseudomonas aeruginosa; assay: Antimicrobial activity against ampG deficient Pseudomonas aeruginosa PAO1 harboring pZY0901 conferring resistance to gentamycin after 16 to 20 hrs by broth microdilution method
In short: (§2)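 CLSI broth microdilution in Mueller-Hinton broth, serial 2-fold antibiotic dilutions. Inoculum about 10^4 cells per well, taken from starter cultures grown to OD600 0.5. MIC was the lowest antibiotic concentration preventing growth after 16 to 20 h at 37°C. Each MIC was determined in triplicate.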

[3] = test system: Pseudomonas aeruginosa; assay: Antimicrobial activity against ampG deficient Pseudomonas aeruginosa PAO1 after 16 to 20 hrs by broth microdilution method; in short: as §2
[4] = test system: Pseudomonas aeruginosa; assay: Antimicrobial activity against ampGh1 deficient Pseudomonas aeruginosa PAO1 after 16 to 20 hrs by broth microdilution method; in short: as §2
[5] = test system: Pseudomonas aeruginosa; assay: Antimicrobial activity against ampG, ampGh1 deficient Pseudomonas aeruginosa PAO1 after 16 to 20 hrs by broth microdilution method; in short: as §2
[6] = test system: Pseudomonas aeruginosa; assay: Antimicrobial activity against ampG deficient Pseudomonas aeruginosa PAK after 16 to 20 hrs by broth microdilution method; in short: as §2
[7] = test system: Pseudomonas aeruginosa; assay: Antimicrobial activity against ampGh1 deficient Pseudomonas aeruginosa PAK after 16 to 20 hrs by broth microdilution method; in short: as §2
[8] = test system: Pseudomonas aeruginosa; assay: Antimicrobial activity against ampG, ampGh1 deficient Pseudomonas aeruginosa PAK after 16 to 20 hrs by broth microdilution method; in short: as §2
[9] = test system: Pseudomonas aeruginosa; assay: Antimicrobial activity against ampG deficient Pseudomonas aeruginosa PAO1 harboring pUCP24 conferring resistance to gentamycin after 16 to 20 hrs by broth microdilution method; in short: as §2
[10] = test system: Pseudomonas aeruginosa; assay: Antimicrobial activity against ampG deficient Pseudomonas aeruginosa PAO1 harboring pZY0908 conferring resistance to gentamycin after 16 to 20 hrs by broth microdilution method; in short: as §2
[11] = test system: Pseudomonas aeruginosa; assay: Antimicrobial activity against ampG deficient Pseudomonas aeruginosa PAK harboring pUCP24 conferring resistance to gentamycin after 16 to 20 hrs by broth microdilution method; in short: as §2
[12] = test system: Pseudomonas aeruginosa; assay: Antimicrobial activity against ampG deficient Pseudomonas aeruginosa PAK harboring pZY0901 conferring resistance to gentamycin after 16 to 20 hrs by broth microdilution method; in short: as §2
[13] = test system: Pseudomonas aeruginosa; assay: Antimicrobial activity against Pseudomonas aeruginosa PAK after 16 to 20 hrs by broth microdilution method; in short: as §1
[14] = test system: Pseudomonas aeruginosa; assay: Antimicrobial activity against ampD, ampDh2, ampDh3 and ampG deficient Pseudomonas aeruginosa PAO1 harboring pUCP24 conferring resistance to gentamycin after 16 to 20 hrs by broth microdilution method; in short: as §2
[15] = test system: Pseudomonas aeruginosa; assay: Antimicrobial activity against ampD, ampDh2, ampDh3 and ampGh1 deficient Pseudomonas aeruginosa PAO1 after 16 to 20 hrs by broth microdilution method; in short: as §2
[16] = test system: Pseudomonas aeruginosa; assay: Antimicrobial activity against ampD, ampDh2, ampDh3 and ampG deficient Pseudomonas aeruginosa PAO1 after 16 to 20 hrs by broth microdilution method; in short: as §2
[17] = test system: Pseudomonas aeruginosa; assay: Antimicrobial activity against ampD, ampDh2, ampDh3 and ampG deficient Pseudomonas aeruginosa PAO1 harboring pZY0901 conferring resistance to gentamycin after 16 to 20 hrs by broth microdilution method; in short: as §2
[18] = test system: Pseudomonas aeruginosa; assay: Antimicrobial activity against ampD, […], ampDh2 deficient Pseudomonas aeruginosa PAO1 after 16 to 20 hrs by broth microdilution method; in short: as §2
[19] = test system: Escherichia coli; assay: Antimicrobial activity against tetracycline resistant Escherichia coli SNO301-1 harboring pEC1C carrying ampC, ampR from Enterobacter cloacae after 16 to 20 hrs by broth microdilution method
In short: (§3)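 CLSI broth microdilution: serial 2-fold β-lactam dilutions in Mueller-Hinton broth, inoculum about 10^4 cells from starter cultures at OD600 0.5; MIC read as lowest concentration preventing growth after 16 to 20 h at 37°C; triplicate determinations.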

[20] = test system: Escherichia coli; assay: Antimicrobial activity against kanamycin resistant Escherichia coli SNO301-1 harboring pEC1C carrying ampC, ampR from Enterobacter cloacae after 16 to 20 hrs by broth microdilution method; in short: as §3
[21] = test system: Escherichia coli; assay: Antimicrobial activity against gentamycin resistant Escherichia coli SNO301-1 harboring pEC1C carrying ampC, ampR from Enterobacter cloacae after 16 to 20 hrs by broth microdilution method; in short: as §3
[22] = test system: Pseudomonas aeruginosa; assay: Antimicrobial activity against Pseudomonas aeruginosa PAO1 after 16 to 20 hrs by broth microdilution method in presence of 120 uM carbonyl cyanide m-chlorophenyl-hydrazone
In short: (§4)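 CLSI broth microdilution in Mueller-Hinton broth with CCCP added from a 10 mM DMSO stock to 120 μM final, alongside 2-fold serial antibiotic dilutions. Inoculum from starter cultures grown to OD600 0.5. MIC is the lowest concentration preventing growth after 16-20 h at 37°C. Triplicate.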

[23] = test system: Pseudomonas aeruginosa; assay: Antimicrobial activity against Pseudomonas aeruginosa PAK after 16 to 20 hrs by broth microdilution method in presence of 120 uM carbonyl cyanide m-chlorophenyl-hydrazone; in short: as §4
[24] = test system: Pseudomonas aeruginosa; assay: Antimicrobial activity against ampD, ampDh2, ampDh3 deficient Pseudomonas aeruginosa PAO1 after 16 to 20 hrs by broth microdilution method in presence of 120 uM carbonyl cyanide m-chlorophenyl-hydrazone
In short: (§5)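 CLSI broth microdilution in Mueller-Hinton broth with serial antibiotic dilutions. CCCP was added from a 10 mM DMSO stock to 120 μM final, then the bacterial culture was added as inoculum (about 10^4 cells from OD600 0.5 starter cultures). MIC was the lowest concentration preventing growth after 16 to 20 h at 37°C, run in triplicate.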

[25] = test system: Pseudomonas aeruginosa; assay: Antimicrobial activity against ampG deficient Pseudomonas aeruginosa PAO1 after 16 to 20 hrs by broth microdilution method in presence of 120 uM carbonyl cyanide m-chlorophenyl-hydrazone; in short: as §5
[26] = test system: Pseudomonas aeruginosa; assay: Antimicrobial activity against ampGh1 deficient Pseudomonas aeruginosa PAO1 after 16 to 20 hrs by broth microdilution method in presence of 120 uM carbonyl cyanide m-chlorophenyl-hydrazone
In short: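 Serial 2-fold dilutions of β-lactam in Mueller-Hinton broth with CCCP added from a 10 mM DMSO stock to 120 μM final; inoculum about 10^4 cells from cultures grown to OD600 0.5; MIC taken as lowest concentration preventing growth after 16 to 20 h at 37°C; triplicate.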

[27] = test system: Pseudomonas aeruginosa; assay: Antimicrobial activity against ampG, ampGh1 deficient Pseudomonas aeruginosa PAO1 after 16 to 20 hrs by broth microdilution method in presence of 120 uM carbonyl cyanide m-chlorophenyl-hydrazone; in short: as §5
[28] = test system: Pseudomonas aeruginosa; assay: Antimicrobial activity against ampG deficient Pseudomonas aeruginosa PAO1 harboring pUCP24 conferring resistance to gentamycin after 16 to 20 hrs by broth microdilution method in presence of 120 uM carbonyl cyanide m-chlorophenyl-hydrazone; in short: as §5
[29] = test system: Pseudomonas aeruginosa; assay: Antimicrobial activity against ampG deficient Pseudomonas aeruginosa PAO1 harboring pZY0901 conferring resistance to gentamycin after 16 to 20 hrs by broth microdilution method in presence of 120 uM carbonyl cyanide m-chlorophenyl-hydrazone; in short: as §5
[30] = test system: Pseudomonas aeruginosa; assay: Antimicrobial activity against ampG deficient Pseudomonas aeruginosa PAK after 16 to 20 hrs by broth microdilution method in presence of 120 uM carbonyl cyanide m-chlorophenyl-hydrazone; in short: as §5
[31] = test system: Pseudomonas aeruginosa; assay: Antimicrobial activity against ampGh1 deficient Pseudomonas aeruginosa PAK after 16 to 20 hrs by broth microdilution method in presence of 120 uM carbonyl cyanide m-chlorophenyl-hydrazone; in short: as §5
[32] = test system: Pseudomonas aeruginosa; assay: Antimicrobial activity against ampG, ampGh1 deficient Pseudomonas aeruginosa PAK after 16 to 20 hrs by broth microdilution method in presence of 120 uM carbonyl cyanide m-chlorophenyl-hydrazone; in short: as §5
[33] = test system: Pseudomonas aeruginosa; assay: Antimicrobial activity against ampG deficient Pseudomonas aeruginosa PAK harboring pUCP24 conferring resistance to gentamycin after 16 to 20 hrs by broth microdilution method in presence of 120 uM carbonyl cyanide m-chlorophenyl-hydrazone; in short: as §5
[34] = test system: Pseudomonas aeruginosa; assay: Antimicrobial activity against ampG deficient Pseudomonas aeruginosa PAK harboring pZY0901 conferring resistance to gentamycin after 16 to 20 hrs by broth microdilution method in presence of 120 uM carbonyl cyanide m-chlorophenyl-hydrazone; in short: as §5
[35] = test system: Pseudomonas aeruginosa; assay: Antimicrobial activity against ampD, ampDh2, ampDh3 and ampG deficient Pseudomonas aeruginosa PAO1 after 16 to 20 hrs by broth microdilution method in presence of 120 uM carbonyl cyanide m-chlorophenyl-hydrazone; in short: as §5
[36] = test system: Pseudomonas aeruginosa; assay: Antimicrobial activity against ampD, ampDh2, ampDh3 and ampGh1 deficient Pseudomonas aeruginosa PAO1 after 16 to 20 hrs by broth microdilution method in presence of 120 uM carbonyl cyanide m-chlorophenyl-hydrazone; in short: as §5
[37] = test system: Pseudomonas aeruginosa; assay: Antimicrobial activity against ampD, ampDh2, ampDh3 and ampG deficient Pseudomonas aeruginosa PAO1 harboring pUCP24 conferring resistance to gentamycin after 16 to 20 hrs by broth microdilution method in presence of 120 uM carbonyl cyanide m-chlorophenyl-hydrazone; in short: as §5
[38] = test system: Pseudomonas aeruginosa; assay: Antimicrobial activity against ampD, ampDh2, ampDh3 and ampG deficient Pseudomonas aeruginosa PAO1 harboring pZY0901 conferring resistance to gentamycin after 16 to 20 hrs by broth microdilution method in presence of 120 uM carbonyl cyanide m-chlorophenyl-hydrazone; in short: as §5

Row | Compound | MIC [1] | MIC [2] | MIC [3] | MIC [4] | MIC [5] | MIC [6] | MIC [7] | MIC [8] | MIC [9] | MIC [10] | MIC [11] | MIC [12] | MIC [13] | MIC [14] | MIC [15] | MIC [16] | MIC [17] | MIC [18] | other results
1 | CC(C)(O/N=C(\C(=O)N[C@@H]1C(=O)N2C(C(=O)[O-])=C(C[n+]3ccccc3)CS[C@H]12)c1csc(N)n1)C(=O)O [CEFTAZIDIME] | 1 µg/mL (≈ 1.83 µM) | 16 µg/mL (≈ 29.3 µM) | 1 µg/mL (≈ 1.83 µM) | 1 µg/mL (≈ 1.83 µM) | 1 µg/mL (≈ 1.83 µM) | 1 µg/mL (≈ 1.83 µM) | 1 µg/mL (≈ 1.83 µM) | 1 µg/mL (≈ 1.83 µM) | 1 µg/mL (≈ 1.83 µM) | 1 µg/mL (≈ 1.83 µM) | 1 µg/mL (≈ 1.83 µM) | 32 µg/mL (≈ 58.5 µM) | 1 µg/mL (≈ 1.83 µM) | 1 µg/mL (≈ 1.83 µM) | 32 µg/mL (≈ 58.5 µM) | 1 µg/mL (≈ 1.83 µM) | 32 µg/mL (≈ 58.5 µM) | 32 µg/mL (≈ 58.5 µM) | 
2 | CO/N=C(\C(=O)N[C@@H]1C(=O)N2C(C(=O)O)=C(COC(C)=O)CS[C@H]12)c1csc(N)n1 [CEFOTAXIME] | 16 µg/mL (≈ 35.1 µM) | 256 µg/mL (≈ 562 µM) | 8 µg/mL (≈ 17.6 µM) | 16 µg/mL (≈ 35.1 µM) | 8 µg/mL (≈ 17.6 µM) | 8 µg/mL (≈ 17.6 µM) | 8 µg/mL (≈ 17.6 µM) | 8 µg/mL (≈ 17.6 µM) | 8 µg/mL (≈ 17.6 µM) | 8 µg/mL (≈ 17.6 µM) | 4 µg/mL (≈ 8.78 µM) | 512 µg/mL (≈ 1120 µM) | 8 µg/mL (≈ 17.6 µM) | 4 µg/mL (≈ 8.78 µM) | 256 µg/mL (≈ 562 µM) | 4 µg/mL (≈ 8.78 µM) | 512 µg/mL (≈ 1120 µM) | 512 µg/mL (≈ 1120 µM) | MIC [19]: < 2 µg/mL; MIC [20]: 64 µg/mL (≈ 141 µM); MIC [21]: 32 µg/mL (≈ 70.3 µM); MIC [22]: 8 µg/mL; MIC [23]: 8 µg/mL; MIC [24]: 64 µg/mL; MIC [25]: 4 µg/mL; MIC [26]: 8 µg/mL; MIC [27]: 4 µg/mL; MIC [28]: 4 µg/mL; MIC [29]: 128 µg/mL; MIC [30]: 4 µg/mL; MIC [31]: 8 µg/mL; MIC [32]: 4 µg/mL; MIC [33]: 4 µg/mL; MIC [34]: 256 µg/mL; MIC [35]: 4 µg/mL; MIC [36]: 64 µg/mL; MIC [37]: 4 µg/mL; MIC [38]: 64 µg/mL

From ChEMBL document CHEMBL1687785, “ampG gene of Pseudomonas aeruginosa and its role in β-lactamase expression” (2010)
